The nature of series [1]: Biodistribution of [18F]FES in alpha estrogen receptor knock out mouse lung after 1 h; (n=3). In kind it is ADME, organism-based. Particulars: in vivo.
Series [2] in a line: Biodistribution of [18F]FES in beta estrogen receptor knock out mouse liver after 1 h; (n=3). Particulars: in vivo. It counts as ADME, organism-based.
The nature of series [3]: Biodistribution of [18F]FES in beta estrogen receptor knock out mouse kidney after 1 h; (n=3). Particulars: in vivo. In kind it is ADME, organism-based.
Series [4] can be described thus: Biodistribution of [18F]FES in alpha estrogen receptor knock out mouse blood after 1 h; (n=3). The following applies: in vivo. In kind it is ADME, organism-based. In a few lines: (§1)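 Female αERKO mice were rested 48 h after shipping and fed estrogen-free chow. They were staged by daily vaginal smears and studied in diestrus. Each received 13 µCi [18F]FES in 100 µL 10% ethanol/saline and was sacrificed at 30 min, 1 h or 2 h (n = 3 per time). Tissue uptake is given as %ID/g ± SD.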

The nature of series [5]: Biodistribution of [18F]FES in beta estrogen receptor knock out mouse fat after 30 min(n=2); mice in nonestrus stage. The following applies: in vivo, 0.5 h. In kind it is ADME, organism-based, Adipose tissue.
Series [6] is described as follows: Biodistribution of [18F]-FES in alpha estrogen receptor knock out mouse brain after 2 h; (n=3). It counts as ADME, organism-based. The following applies: in vivo. In a few lines:
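αERKO mice staged in diestrus by vaginal smear after rest on estrogen-free chow. Injected with 13 µCi [18F]FES in 100 µL of 10% ethanol/saline and killed at 30 min, 1 h or 2 h (n=3 each). Tissues weighed and gamma-counted, reported as %ID/g ± SD.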

Series [7] is described as follows: Biodistribution of [18F]FES in beta estrogen receptor knock out mouse ovaries after 30 min(n=2); mice in nonestrus stage. It counts as ADME, organism-based, Female gonad. The following applies: in vivo, 0.5 h.
A short description of series [8]: Biodistribution of [18F]FES in beta estrogen receptor knock out mouse uterus after 1 h; (n=3). It counts as ADME, organism-based. Particulars: in vivo.
A short description of series [9]: Biodistribution of [18F]FES in beta estrogen receptor knock out mouse lung after 1 h; (n=3). It counts as ADME, organism-based. The following applies: in vivo.
Series [10] in a line: Biodistribution of [18F]FES in beta estrogen receptor knock out mouse heart after 30 min(n=2); mice in nonestrus stage. In kind it is ADME, organism-based. The following applies: in vivo, 0.5 h.
The nature of series [11]: Biodistribution of [18F]FES in alpha estrogen receptor knock out mouse liver after 30 min; (n=3). The following applies: in vivo, 0.5 h. In kind it is ADME, organism-based. In a few lines: as §1
A short description of series [12]: Biodistribution of [18F]FES in beta estrogen receptor knock out mouse liver after 30 min; (n=3). It counts as ADME, organism-based. Particulars: in vivo, 0.5 h.
Series [13] in a line: Biodistribution of [18F]FES in beta estrogen receptor knock out mouse heart after 1 h; (n=3). Particulars: in vivo. It counts as ADME, organism-based.
Series [14] in a line: Biodistribution of [18F]FES in beta estrogen receptor knock out mouse fat after 30 min; (n=3). It counts as ADME, organism-based, Adipose tissue. Particulars: in vivo, 0.5 h.
Series [15] in a line: Biodistribution of [18F]FEDPN in rat uterus after 30 min when given in tail vein; (n=5). In kind it is ADME, organism-based. The following applies: in vivo, iv, 0.5 h. In outline: (§2)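 Immature female Sprague–Dawley rats (<25 days old) under isoflurane/O2 got 20 µCi tracer in 150 µL 20% ethanol/saline by tail vein. […] Rats were killed at 30 min, 1 h or 2 h. Organs were blotted, weighed and gamma-counted against an injectate standard. Data are %ID/g ± SD, five rats per point.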

A short description of series [16]: Biodistribution of [18F]-FEDPN in rat blood after 1 hr block when given in tail vein; (n=5). In kind it is ADME, organism-based. The following applies: in vivo, iv. In a few lines: (§3)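 Immature female Sprague–Dawley rats (<25 days old) anesthetized with isoflurane/O2. Given 20 µCi tracer by tail vein in 150 µL of 20% ethanol/saline. […] Killed at 30 min, 1 h or 2 h. Blood and organs blotted, weighed and gamma-counted against a standard dilution of the injectate. Reported as %ID/g ± SD, n=5.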

A short description of series [17]: Biodistribution of [18F]FEDPN in alpha estrogen receptor knock out mouse muscle after 1 h; (n=3). Particulars: in vivo. In kind it is ADME, organism-based, Muscle tissue. In a few lines:
(§4)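 αERKO and βERKO mice, staged by daily vaginal smears and kept on estrogen-free chow, were studied in a nonestrous stage. Each mouse received 11 μCi of tracer in 130 μL of 10% ethanol/saline. Mice were killed at 30 min, 1 h or 2 h (n = 3 each). Organs were removed, blotted, weighed and gamma-counted against an injectate standard. Uptake is given as %ID/g ± SD.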

The nature of series [18]: Biodistribution of [18F]FEDPN in beta estrogen receptor knock out mouse spleen after 2 h; (n=3). It counts as ADME, organism-based. The following applies: in vivo. In a few lines: as §4
A short description of series [19]: Biodistribution of [18F]FEDPN in beta estrogen receptor knock out mouse spleen after 30 min; (n=3). It counts as ADME, organism-based. The following applies: in vivo, 0.5 h. In outline:
as §4

A short description of series [20]: Biodistribution of [18F]FEDPN in rat lung after 2 h when given in tail vein; (n=5). It counts as ADME, organism-based. Particulars: in vivo, iv. In a few lines: as §2
The nature of series [21]: Biodistribution of [18F]-FEDPN in rat fat after 30 min when given in tail vein; (n=5). It counts as ADME, organism-based, Adipose tissue. The following applies: in vivo, iv, 0.5 h. In outline:
as §3

Series [22] in a line: Biodistribution of [18F]FEDPN in beta estrogen receptor knock out mouse bone after 2 h; (n=3). It counts as ADME, organism-based, Bone element. Particulars: in vivo. In a few lines: as §4
Series [23] can be described thus: Biodistribution of [18F]FEDPN in beta estrogen receptor knock out mouse thymus after 2 h; (n=3). It counts as ADME, organism-based. The following applies: in vivo. In outline:
as §4

Series [24] in a line: Biodistribution of [18F]FEDPN in alpha estrogen receptor knock out mouse heart after 30 min; (n=3). Particulars: in vivo, 0.5 h. In kind it is ADME, organism-based. In a few lines:
(§5)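 ERKO female mice (αERKO or βERKO), rested 48 h after shipping, placed on estrogen-free chow, and staged by daily vaginal smears. Injected in a nonestrous stage with 11 µCi [18F]FEDPN in 130 µL of 10% ethanol/saline. Killed at 30 min, 1 h or 2 h. Organs counted and reported as %ID/g ± SD, three animals per point.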

A short description of series [25]: Biodistribution of [18F]-FEDPN in rat muscle after 2 hr when given in tail vein; (n=5). It counts as ADME, organism-based, Muscle tissue. The following applies: in vivo, iv. In outline: as §3
The nature of series [26]: Biodistribution of [18F]FEDPN in alpha estrogen receptor knock out mouse uterus after 2 h; (n=3). In kind it is ADME, organism-based. The following applies: in vivo. In a few lines:
as §4

Series [27] in a line: Biodistribution of [18F]FEDPN in alpha estrogen receptor knock out mouse fat after 30 min; (n=3). It counts as ADME, organism-based, Adipose tissue. Particulars: in vivo, 0.5 h. In outline: as §5
Series [28] is described as follows: Biodistribution of [18F]FEDPN in beta estrogen receptor knock out mouse brain after 30 min; (n=3). It counts as ADME, organism-based. Particulars: in vivo, 0.5 h. In outline: as §4
A short description of series [29]: Biodistribution of [18F]FEDPN in alpha estrogen receptor knock out mouse uterus after 30 min; (n=3). In kind it is ADME, organism-based. Particulars: in vivo, 0.5 h. In a few lines:
as §4

Series [30] in a line: Biodistribution of [18F]FEDPN in beta estrogen receptor knock out mouse ovaries after 30 min; (n=3). In kind it is ADME, organism-based, Female gonad. The following applies: in vivo, 0.5 h. In outline:
as §4

A short description of series [31]: Biodistribution of [18F]FEDPN in beta estrogen receptor knock out mouse uterus after 30 min; (n=3). It counts as ADME, organism-based. Particulars: in vivo, 0.5 h. In a few lines:
(§6)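 αERKO and βERKO mice were fed estrogen-free chow and staged by daily vaginal smears. Mice in a nonestrous stage each received 11 µCi tracer in 130 µL 10% ethanol/saline. Organs were taken at 30 min, 1 h or 2 h and gamma-counted. Uptake is expressed as %ID/g ± SD, three animals per point.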

Series [32] is described as follows: Biodistribution of [18F]FEDPN in alpha estrogen receptor knock out mouse thymus after 1 h; (n=3). It counts as ADME, organism-based. Particulars: in vivo. In outline:
as §4

Series [33] can be described thus: Biodistribution of [18F]FEDPN in beta estrogen receptor knock out mouse muscle after 30 min; (n=3). In kind it is ADME, organism-based, Muscle tissue. The following applies: in vivo, 0.5 h. In a few lines: as §4
Series [34] in a line: Biodistribution of [18F]FEDPN in beta estrogen receptor knock out mouse uterus after 1 h; (n=3). It counts as ADME, organism-based. The following applies: in vivo. In a few lines: as §6
Series [35] is described as follows: Biodistribution of [18F]FEDPN in beta estrogen receptor knock out mouse kidney after 30 min; (n=3). It counts as ADME, organism-based. Particulars: in vivo, 0.5 h. In a few lines:
as §4

A short description of series [36]: Biodistribution of [18F]FEDPN in beta estrogen receptor knock out mouse heart after 2 h; (n=3). In kind it is ADME, organism-based. Particulars: in vivo. In outline:
as §4

As to `C[C@]12CC[C@@H]3c4ccc(O)cc4CC[C@H]3[C@@H]1C[C@@H](F)[C@@H]2O` [FLUOROESTRADIOL], the Biodistribution is on record as 0.39 %ID/g in series [1]; 5.85 %ID/g in series [2]; 2.14 %ID/g in series [3]; 0.21 %ID/g in [4]; 2.31 %ID/g in series [5]; 0.03 %ID/g in series [6]. For the same compound, the Biodistribution in series [7] was 6.6 %ID/g; in series [8], 9.81 %ID/g; in series [9] it was 1.48 %ID/g; in series [10] it was 0.95 %ID/g; in [11] it was 7.47 %ID/g; in [12], 9.45 %ID/g. For the same compound, the Biodistribution stood at 0.46 %ID/g in [13] and 2.01 %ID/g in series [14].
With `N#C[C@H](c1ccc(O)cc1)[C@@H](CCF)c1ccc(O)cc1`, the Biodistribution in series [15] stood at 0.95 %ID/g; in [16], 0.3 %ID/g; in series [17], 0.59 %ID/g; in [18], 0.12 %ID/g; in [19], 0.87 %ID/g; in [20], 0.19 %ID/g. Further, the Biodistribution in series [21] was 0.57 %ID/g; in series [22] it was 5.15 %ID/g; in series [23], 0.11 %ID/g; in [24], 1.57 %ID/g; in series [25], 0.09 %ID/g; in series [26], 0.24 %ID/g. The Biodistribution in [27] came out at 0.57 %ID/g; in series [28], 0.93 %ID/g; in series [29], 1.11 %ID/g; in series [30], 1.4 %ID/g; in [31] it was 1.85 %ID/g; in series [32], 0.68 %ID/g. The Biodistribution is on record as 1.45 %ID/g in series [33], 0.54 %ID/g in series [34], 4.83 %ID/g in series [35] and 0.21 %ID/g in series [36].
